Screens (PubChem BioAssay)
Most compounds without a hit are left out; they make up all but 2.3% or so of the library.
TRPC4 act: activators of mouse TRPC4 channel, primary screen, Fluo4 calcium, HEK293 TRPC4beta/mu-opioid cells. Fluo4 calcium fluorescence; stronger effect = higher value. B-score at 10 µM. hit rate 0.49% among 310,000. AID 2237, 2010;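 active = B-score above 5 SD of library B-scores, and initial fluorescence ratio not above library mean plus 5 SD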;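 also: positive B-score marks a calcium rise read as TRPC4 activation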
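Assay system – TRPC4beta and mu-opioid receptor HEK293 stable cells · Measured by – Fluo4 fluorescence, kinetic · Schedule – dye loading 45 min room temperature, 110 s kinetic read · Read-out – B-scored integrated calcium fluorescence ratio · Controls – buffer and maximal DAMGO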
TRPC4 block: inhibitors of mouse TRPC4 channel, primary screen, Fluo4 calcium, HEK293 TRPC4beta/mu-opioid cells; DAMGO-evoked Fluo4 calcium flux; stronger effect = lower value; AID 2247, 2010; hit rate 0.39% among 300,000; B-score at 10 µM; Short transient receptor potential channel 4 (Mus musculus), Q9QUQ5;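 active = B-score over 3 SD under the library average, no early fluorescence shift, positive overall ratio signal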
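Assay system: HEK293 cells with stable TRPC4beta plus mu-opioid receptor expression. Dosing: single dose. Measured by: Fluo4 Ca2+ flux fluorescence. Also added: DAMGO in two steps, submaximal then maximal. Read-out: B score from integrated Fluo4 fluorescence ratio.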
TRPC4 potent: positive allosteric modulators of TRPC4, primary screen, cell-based, mouse TRPC4beta, HEK293 mu-opioid, Fluo-4 calcium | B-score at 10 µM | DAMGO EC20, Fluo-4 Ca2+ flux; stronger effect = higher value | Short transient receptor potential channel 4 (Mus musculus), Q9QUQ5 | hit rate 0.42% among 310,000 | AID 2227, 2009;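 active = B-score of calcium response area above 5 SD of library B-scores, with initial fluorescence ratio within 5 SD of library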
TRPC6 inh: mouse TRPC6 channel inhibitors, primary screen, cell-based, HEK293, membrane potential dye; hit rate 1.1% among 310,000; B-score at 10 µM; Short transient receptor potential channel 6 (Mus musculus), Q61143; AID 2553, 2010; ACh-evoked depolarization; stronger effect = lower value;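 active = B-score under library mean minus 3 SD, initial fluorescence not abnormally high, positive integrated signal ratio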;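 also: B-score derived from integrated fluorescence ratio over the kinetic read; more negative B-score means stronger inhibition of depolarization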
Target sequence (Q61143 whole entry, looked up): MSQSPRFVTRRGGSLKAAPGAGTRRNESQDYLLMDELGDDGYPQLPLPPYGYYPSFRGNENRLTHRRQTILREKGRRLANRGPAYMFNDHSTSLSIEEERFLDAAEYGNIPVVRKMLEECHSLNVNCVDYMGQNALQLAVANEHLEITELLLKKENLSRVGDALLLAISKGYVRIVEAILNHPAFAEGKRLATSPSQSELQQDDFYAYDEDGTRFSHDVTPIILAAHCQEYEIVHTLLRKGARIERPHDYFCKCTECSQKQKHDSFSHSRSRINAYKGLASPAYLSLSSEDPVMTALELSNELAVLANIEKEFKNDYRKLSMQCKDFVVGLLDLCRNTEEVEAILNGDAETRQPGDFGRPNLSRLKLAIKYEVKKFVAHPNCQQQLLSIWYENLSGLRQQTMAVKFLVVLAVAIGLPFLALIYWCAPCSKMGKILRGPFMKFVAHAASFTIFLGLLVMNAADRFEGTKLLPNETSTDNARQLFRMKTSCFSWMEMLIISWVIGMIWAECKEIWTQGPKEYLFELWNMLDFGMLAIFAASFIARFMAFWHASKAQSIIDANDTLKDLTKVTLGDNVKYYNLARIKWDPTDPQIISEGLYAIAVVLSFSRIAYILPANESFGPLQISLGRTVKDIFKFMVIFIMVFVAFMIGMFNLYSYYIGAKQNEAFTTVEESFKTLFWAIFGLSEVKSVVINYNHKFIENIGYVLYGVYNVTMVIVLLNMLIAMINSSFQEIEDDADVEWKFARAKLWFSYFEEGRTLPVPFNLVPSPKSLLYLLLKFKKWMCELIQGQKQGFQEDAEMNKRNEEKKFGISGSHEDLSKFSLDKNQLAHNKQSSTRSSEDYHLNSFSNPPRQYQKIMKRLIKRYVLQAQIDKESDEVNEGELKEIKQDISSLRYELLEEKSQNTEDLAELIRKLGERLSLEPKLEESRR
TRPC6 activator: mouse TRPC6 channel activators, primary screen, cell-based, HEK293, membrane potential dye; hit rate 0.13% among 310,000; HEK293-TRPC6 membrane potential dye fluorescence; stronger effect = higher value; Short transient receptor potential channel 6 (Mus musculus), Q61143; B-score at 10 µM;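 active = B-score of the integrated fluorescence ratio above library mean plus 3 SD, and starting fluorescence ratio within library mean plus 5 SD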;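 also: higher score means more depolarization so channel activation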
Of the large screens only hits and unclear results are named; the others gave an inactive call.

CCOC(=O)c1cc2c(=O)n3ccccc3nc2n(CC(C)C)c1=NC(=O)c1ccco1	none
Cc1ccc(-c2nnc(N3CCC(C)CC3)c3ccccc23)cc1C	TRPC4 potent 63
CCCCNC(=O)NC1(C(F)(F)F)Oc2ccccc2O1	none
O=C1C2CC=CCC2C(=O)N1c1ccc(NCCc2ccccc2)c([N+](=O)[O-])c1 (stereo not drawn)	none
CCOC(=O)c1c(NC(=O)CSc2nnc(C)c(=O)[nH]2)sc2c1CCCC2	none
CCOC(=O)C1CCCN(CC(=O)c2ccc(F)cc2)C1 (stereo not drawn)	TRPC4 act 81
O/N=C/Cc1[nH]c2ccccc2c1-c1ccccc1	TRPC4 block -5
CS(=O)(=O)NCCNc1ccc(Cl)cc1[N+](=O)[O-]	none
Cc1cc(C)c(OCCCCCn2ccnc2)c(C)c1	none
CCN(c1ccccc1)S(=O)(=O)c1ccc(C(=O)N(CCCN(C)C)c2nc3cc4c(cc3s2)OCO4)cc1	TRPC4 act 168
Cc1ccc(NC(=O)C2CCN(S(=O)(=O)c3ccc4c(c3)CCCC(=O)N4)CC2)c(Br)c1	none
COC(=O)C(C)Oc1ccc(Cl)c(CN2OCC(C)(C)C2=O)c1 (stereo not drawn)	none
O=C(C1=C[C@H](c2csc3ccccc23)C[C@H](OCc2ccc(CO)cc2)O1)N1CCCCCCC1	none
O=C(NCCN1C(=O)S/C(=C\c2cccnc2)C1=O)C1=NN(c2ccccc2)C(=O)CC1	none
Cc1ccccc1N(CC(=O)N/N=C/c1ccc(F)cc1)C(=O)c1ccccc1	TRPC4 act 91
COCC1CCCCN1C(=O)c1cccc(OC2CCN(S(C)(=O)=O)CC2)c1 (stereo not drawn)	none
CN(C)C(CNC(=S)Nc1cccc(Cl)c1)c1cccnc1 (stereo not drawn)	TRPC4 act 93
COc1cccc(NC(=O)c2ccc(N3C(=O)C4CC=CCC4C3=O)cc2)c1 (stereo not drawn)	none
O=C(NCCCN1CCOCC1)C1COc2ccccc2O1 (stereo not drawn)	none
CC(C)Cn1cnc2c(c(-c3ccccc3)c(-c3ccccc3)n2Cc2ccco2)c1=N	TRPC6 inh -4.99
COc1ccccc1C1CC(=O)NC(C)=C1C(=O)OC(C)C (stereo not drawn)	none
CC(C)=NOC(=O)c1ccc(-c2ccccc2)cc1	none
O=C(CN1CCN(S(=O)(=O)c2ccc(Br)cc2)CC1)N/N=C/c1ccncc1	TRPC4 potent 15
COC(=O)c1ccc(N2CN=C(c3ccc(C)cc3)NC2=S)cc1	none
CCc1ccc(CNC(=O)C2CCN(S(=O)(=O)N3CCC(C)CC3)CC2)cc1	none
CC(C)(C)N=C1NN=C(c2cc3ccccc3o2)CS1	TRPC4 potent 11
O=C(NCCOc1ccccc1F)c1cccc(S(=O)(=O)N2CCN(c3ccccc3)CC2)c1	none
Cc1cccn2c(=O)c3cc(C(N)=S)c(=N)n(CCCN4CCOCC4)c3nc12	none
CN1CCc2c(C#N)c(N3CCCCC3)nc(NCc3ccccc3)c2C1	TRPC4 potent 13
O=c1c(NCCc2ccc(Cl)cc2)c(-c2ccccc2)c1=O	TRPC4 potent 14
CC1CCN(CCc2nc3cc(NS(=O)(=O)c4ccc(F)cc4)ccc3n2C)CC1	TRPC4 potent 15
Cc1cc(Nc2cccc(Br)c2)c2ccccc2n1	none
O=C(C1=C(c2ccccc2)C(=O)c2ccccc2C1=O)c1ccccc1	none
CCCCCCCCCCCC(=O)NC(C(=O)O)C(O)c1ccccc1 (stereo not drawn)	TRPC4 block -6
O=C(N/N=C/c1ccc2c(c1)OCO2)C1COc2ccccc2O1 (stereo not drawn)	none
Cc1ccccc1C(=O)NNC(=S)NC(=O)COc1ccccc1	TRPC4 act 177
O=C(Nc1ccccn1)C1CCCN1S(=O)(=O)c1ccc(Cl)cc1 (stereo not drawn)	none
O=C(Nc1ccc(N2CCOCC2)cc1)c1nc2ccccc2s1	none
CCOC(=O)N1CCC(Nc2c(NCCCN3CCN(C4CCCCC4)CC3)c(=O)c2=O)CC1	none
CCC1CCCCN1S(=O)(=O)c1ccc(C(=O)N(CCCN(C)C)c2nc3cc4c(cc3s2)OCO4)cc1 (stereo not drawn)	TRPC4 act 130
O=Nc1c(O)n(Cc2ccccc2)c2ccccc12	none
O=C(CC1=NCCNC(c2ccccc2)C1)c1ccccc1O (stereo not drawn)	TRPC4 potent 10
O=C(O)c1ccc(N/N=C/c2c[nH]c3ccccc23)cc1	TRPC6 inh -5.19
COc1ccc(CSC2=NCCN2)cc1Cl	TRPC4 potent 10
CCCCN(CC)CCNC(=S)Nc1ccc2nc(N3CCN(C)CC3)cc(C)c2c1	TRPC4 act 66
CN(CCc1ccccn1)C(=O)CC1C(=O)NCCN1Cc1cccc(F)c1 (stereo not drawn)	TRPC4 act 186
CNCC(=O)Nc1ccc(Cl)c(C(F)(F)F)c1	TRPC4 potent 28
O=c1c2cc(Br)ccc2nc(-c2ccc(Cl)cc2)n1O	TRPC4 act 175
COc1ccc(C2/C(=C(/O)c3ccccc3)C(=O)C(=O)N2CCO)cc1 (stereo not drawn)	none
CN(C)CCSc1nnc2sc3ccccc3n12	TRPC4 potent 11
COc1cccc(NC(=O)COc2coc(CN3CCc4ccccc4C3)cc2=O)c1	none
Cc1ccc(/C=C2\C(=N)N3N=C(CC(=O)N4CCCCC4)SC3=NC2=O)cc1	none
COc1cccc(Cn2c(Oc3ccccc3)nc3c2c(=O)n(C)c(=O)n3C)c1	TRPC4 block -6
Cc1cc(-c2nn(-c3ccccc3F)cc2CNCCc2cnc[nH]2)c(C)s1	TRPC4 act 125
CCCOc1ccc(C2=CSC3=NCCN23)cc1[N+](=O)[O-]	TRPC6 inh -6.2
COC(=O)c1cc(N2CCN(C)CC2)nc2ccccc12	TRPC4 potent 17
Cc1cccc(N2CCN(CC(=O)Nc3nccs3)CC2)c1C	TRPC6 inh -5.6, TRPC6 activator 13
CN1CCN(S(=O)(=O)c2ccc(Cl)cc2)CC1	TRPC4 act 48
CCOC(=O)C1(CCOc2ccccc2)CCN(CCCn2cccn2)CC1	none
Cc1cccc(Nc2nc(NCCCN3CCOCC3)nc(N)c2[N+](=O)[O-])c1	TRPC4 block -6
O=c1[nH][nH]c(-c2ccccc2)c1C=Nc1ccc(Cl)cc1	TRPC4 potent 84
CCOc1ccc(OCc2ccc(C(=O)N3CCCCC3)o2)cc1	TRPC4 potent 10
